Columns and labels:
Translocator protein = Translocator protein (Rattus norvegicus, UniProt P16257); assay: Displacement of [3H]PK11195 from TSPO in Sprague-Dawley rat brain homogenates by liquid scintillation counting; format: tissue-based
[1] = Lipophilicity, log P by HPLC method; conditions: octanol/water
[2] = Chemical stability in 0.01 mM phosphate buffered saline assessed as purity of parent compound after 2 hrs by HPLC analysis; format: physicochemical; conditions: read-out: Activity
Summary of the method: (§1)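 Test compound incubated in phosphate buffered saline at 37 °C. Parent compound decomposition followed over time by HPLC.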

[3] = Chemical stability in 0.01 mM phosphate buffered saline assessed as purity of parent compound after 24 hrs by HPLC analysis; format: physicochemical; conditions: read-out: Activity; summary of the method: as §1
[4] = Chemical stability in 0.01 mM phosphate buffered saline assessed as purity of parent compound after 1 hr by HPLC analysis; format: physicochemical; conditions: read-out: Activity; summary of the method: as §1
[5] = Chemical stability in 0.01 mM phosphate buffered saline assessed as purity of parent compound after 4 hrs by HPLC analysis; format: physicochemical; conditions: read-out: Activity; summary of the method: as §1
[6] = Chemical stability in 0.01 mM phosphate buffered saline assessed as purity of parent compound after 6 hrs by HPLC analysis; format: physicochemical; conditions: read-out: Activity; summary of the method: as §1

Translocator protein, sequence (P16257 whole entry, looked up): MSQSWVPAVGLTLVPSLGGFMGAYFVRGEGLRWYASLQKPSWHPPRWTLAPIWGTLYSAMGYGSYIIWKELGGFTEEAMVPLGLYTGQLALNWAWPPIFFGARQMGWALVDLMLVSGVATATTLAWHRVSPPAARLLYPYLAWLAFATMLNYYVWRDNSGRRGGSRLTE

Ki (Translocator protein) [nM]	logP [1]	SMILES	other results
> 1000	5.16	CN(Cc1cccc(I)c1)C(=O)c1cc(-c2ccc(F)cc2)c2ccccc2n1	–
> 1000	5.12	Cc1c(C(=O)N(C)Cc2ccc(I)cc2)nc2ccccc2c1-c1ccccc1	–
411	5.41	CN(CCc1ccccc1)C(=O)c1nc2ccccc2c(-c2ccccc2)c1CI	–
–	–	CCN(CC)C(=O)c1nc2ccccc2c(-c2ccccc2)c1CI	remaining at 2 h [2]: 96%; remaining at 24 h [3]: 79%; remaining at 1 h [4]: 96%; remaining at 4 h [5]: 94%; remaining at 6 h [6]: 94%
–	3.85	CCC(C)N(C)C(=O)c1cc2ccccc2c(-c2ccccc2Cl)n1 (configuration not stated) [PK-11195]	–
